Test results taken from article PMC4435052 (Combinatorial Chemistry & High Throughput Screening, 2015).
Entries after “also recorded” stand apart in the source; their conditions may differ.

Assays:
[1] = system: A549 cells; assay type: cell-based, human; conditions: 25 µM
Procedure, shortened: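 A549 cells in chamber slides, treated 3-48 h with DMSO or 25 µM test compound. Stained with phalloidin, Hoechst 33342, anti-α-tubulin and anti-MgcRacGAP. Cells scored as normal (mononuclear), mitotic (rounded), multinuclear or dead in at least eight random fields per condition. Reported as average percentage per time point.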

[2] = system: MDA-MB-231 cells; assay: Cytotoxicity, CellTox Green live cell imaging; assay type: cell-based, human
Procedure, shortened: (§1)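 Cells cultured in EMEM, DMEM or RPMI 1640 with 10% FBS, seeded at 1,600 cells/well 6-12 h before treatment. Exposed up to 72 h to test compound (5-80 µM), DMSO as negative control, or 20 µM benzethonium chloride as kill control. CellTox Green in medium; live imaging gave toxicity (green fluorescence) and proliferation (phase-contrast confluency). Replicate sets.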

[3] = system: MDA-MB-231 cells; assay: Scratch-wound Matrigel invasion; assay type: cell-based, human; conditions: 10-40 µM, increasing concentrations
Procedure, shortened: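 MDA-MB-231 cells at 40,000/well on Matrigel-precoated plates. After 16 h, near-confluent monolayers scratched, washed and overlaid with Matrigel (8 mg/mL). After 30 min at 37°C, medium with DMSO or test compound (10-40 µM final) added. Scratch-wound imaging followed; relative wound density computed per image; n=4.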

[4] = system: A549 cells; assay: FUCCI cell cycle reporter assay; assay type: cell-based, human; conditions: 80 µM, from 6 h after exposure
Procedure, shortened: (§2)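 A549 cells at 50,000/well received Premo gemini-GFP (G2/M) and Cdt-RFP (G1/S) 1:1 24 h after plating. After overnight incubation, replated at 1,600 cells/well. Imaged hourly by phase contrast, green and red fluorescence. 14 h later given 80 µM test compound, DMSO, or 20 µM benzethonium chloride, then followed hourly.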

[5] = target: MgcRacGAP(345-618) GAP domain (Homo sapiens, UniProt Q9H0H5); assay: Primary biochemical GAP activity assay, Rac1
Procedure, shortened: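 Rac1(F28L) 600 nM with MgcRacGAP(345-618) at 2 nM in 15 mM Hepes pH 7.5, 20 mM NaCl, 1 mM EGTA, 0.02% Tween 20, 0.1 mg/mL BSA, 2% DMSO, 150 µM GTP; 2 h at room temperature. GDP detected by ADP Hunter Plus at half volumes (resorufin ex 530/em 590 nm). Test compound at 0.1-100 µM, with or without protein pre-incubation before GTP; n=8; control-normalized, fits constrained 0-100%.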

[6] = target: MgcRacGAP-stimulated activity of wild type Rac1 (Homo sapiens, UniProt Q9H0H5); assay: Multiple-turnover GTPase assay with wild type Rac1; assay type: biochemical; conditions: wild type Rac1, data not shown
Procedure, shortened: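 Wild-type Rac1 […] in the 2x mix, combined with test compound in GTPase/GAP buffer. MgcRacGAP serially diluted in (0.1-100 nM) and held 2 h at room temperature. Started with 2x GTP (10 µM) and run 2 h more. Remaining GTP read by GTPase-Glo reagent (30 min), then detection solution; luminescence read after 10 min.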

[7] = target: Rac1-MgcRacGAP complex (Homo sapiens, UniProt P63000+Q9H0H5, Q61L); assay: MgcRacGAP - Rac1 Q61L binding assay, bio-layer interferometry; conditions: 12.5-50 µM, dose dependent
[8] = target: T1, p50RhoGAP(205-439) GAP domain (Mus musculus, UniProt Q5FWK3); assay: Selectivity GAP activity assay with p50RhoGAP GAP domain; assay type: biochemical
T1 sequence (Q5FWK3 205-439): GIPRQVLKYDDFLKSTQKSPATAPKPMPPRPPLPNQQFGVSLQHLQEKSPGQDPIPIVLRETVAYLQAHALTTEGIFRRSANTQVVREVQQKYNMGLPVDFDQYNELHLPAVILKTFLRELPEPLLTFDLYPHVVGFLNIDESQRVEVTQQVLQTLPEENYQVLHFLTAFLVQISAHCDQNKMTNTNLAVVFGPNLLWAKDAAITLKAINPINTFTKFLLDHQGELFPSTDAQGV
Procedure, shortened: (§3)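 Same buffer as the primary assay: Rac1(F28L) 600 nM, 150 µM GTP, 2% DMSO, 2 h at room temperature. GAP domain is BCR(1010-1271) at 200 nM or p50RhoGAP(205-439) at 50 nM, doses set for similar signal window. Test compound at 0.1-100 µM, with or without pre-incubation before GTP start. Read-out is ADP Hunter Plus fluorescence (ex 530/em 590 nm), normalized to plate controls.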

[9] = system: HeLa cells; assay: Immunofluorescence analysis of cell division morphology; assay type: cell-based, human; conditions: 25 µM, 48 h
Procedure, shortened: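 HeLa cells on fibronectin-coated coverslips, treated 3-48 h with DMSO or 25 µM test compound. Fixed in ice-cold methanol and stained with mouse anti-α-tubulin and goat anti-MgcRacGAP. Detected with Alexa Fluor 488 and 647 secondaries; DAPI-containing mountant. Imaged by widefield fluorescence microscopy.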

[10] = target: T2, BCR(1010-1271) GAP domain (Homo sapiens, UniProt P11274); assay: Counter/selectivity GAP activity assay with BCR GAP domain in place of MgcRacGAP; assay type: biochemical
T2 sequence (P11274 1010-1271): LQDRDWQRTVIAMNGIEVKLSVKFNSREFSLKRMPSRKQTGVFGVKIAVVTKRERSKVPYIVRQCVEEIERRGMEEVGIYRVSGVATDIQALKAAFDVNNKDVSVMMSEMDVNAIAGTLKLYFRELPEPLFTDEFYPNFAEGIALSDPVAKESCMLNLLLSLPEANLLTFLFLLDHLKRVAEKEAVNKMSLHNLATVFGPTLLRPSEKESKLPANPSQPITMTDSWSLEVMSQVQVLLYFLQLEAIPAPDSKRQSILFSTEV
Procedure, shortened: as §3

[11] = system: A549 cells; assay: Cytotoxicity by live cell imaging; assay type: cell-based, human; conditions: 80 µM
Procedure, shortened: as §2

[12] = system: RWPE-1 cells; assay: Cell viability dose response in slow growing cells; assay type: cell-based, human; conditions: 72 h dose response 5-80 µM
Procedure, shortened: as §1

[13] = system: HeLa cells; assay type: cell-based, human
Procedure, shortened: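 HeLa cells synchronized by double thymidine block: 2 mM thymidine at plating for 19 h, three PBS washes, release into fresh medium, second 2 mM block 9 h later, washed after 16 h. Released with or without test compound (10-80 µM) or nocodazole (165 nM). Tracked by live-cell phase imaging for cell rounding and death.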

[14] = system: essential replicative helicase of Staphylococcus aureus; conditions: 80 µM, ref PubChem AID 485395; cited from earlier work
[15] = target: MgcRacGAP GAP activity on wild type Rac1 (Homo sapiens, UniProt Q9H0H5); assay: Single turnover GAP assay with GTP-loaded wild type Rac1; assay type: biochemical; conditions: GTP-loaded wild type Rac1, 50 µM
[16] = system: MDA-MB-231 cells; assay: Cell proliferation by live cell imaging; assay type: cell-based, human
Procedure, shortened: as §1

[17] = system: A549 cells; assay: Cellular movement, tracking of individual cells in 2D culture; assay type: cell-based, human; conditions: 25 µM, 24 h
Procedure, shortened: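 A549 cells seeded at 10,000/well and given DMSO or 25 µM test compound 6 h later. Imaged every 5 min with a 20x objective for 24 h. Randomly chosen cells tracked individually to trace movement in 2D.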

[18] = prolonged periods of time, data not shown
[19] = proteins pre-incubated with compound before GTP addition
[20] = dose response 0.1-100 µM, no pre-incubation

Sequence of MgcRacGAP(345-618) GAP domain (Q9H0H5 345-618): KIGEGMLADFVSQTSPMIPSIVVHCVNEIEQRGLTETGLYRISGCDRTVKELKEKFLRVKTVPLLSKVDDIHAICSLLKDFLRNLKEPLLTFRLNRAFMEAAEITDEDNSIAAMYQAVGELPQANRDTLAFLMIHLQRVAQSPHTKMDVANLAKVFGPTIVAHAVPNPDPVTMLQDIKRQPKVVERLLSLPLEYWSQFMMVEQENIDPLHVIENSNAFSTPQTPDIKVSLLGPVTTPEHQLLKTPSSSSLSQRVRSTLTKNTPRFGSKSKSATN
Sequence of Rac1-MgcRacGAP complex (Q9H0H5 345-618, stated change not applied, one chain of several): as the sequence (Q9H0H5 345-618) above
Sequence of MgcRacGAP GAP activity on wild type Rac1 (Q9H0H5 345-618): as above
Sequence of MgcRacGAP-stimulated activity of wild type Rac1 (Q9H0H5 345-618): as above

Compound: Cl.Cl.c1cc2cc(C3=NCCN3)ccc2cc1C1=NCCN1 [MINC1, 2,6-bis(4,5-dihydro-1H-imidazol-2-yl)naphthalene dihydrochloride]
- time of peak of cells with mitotic phenotype [1]: ≤ 9 h
- percentage of multinucleated cells ([1]; during 24h treatment): increased over time
- concentration at which cell death was observed [2, 18]: 80 µM
- cell toxicity at concentrations that stop proliferation ([2]; ≥20 µM, highly proliferative cells): without detectable cell toxicity
- wound-healing rate [3]: decreased wound-healing rates; also recorded: decreasing ability to migrate
- cell cycle state [4]: arrested in G2/M-phase
- maximum inhibition reached by dose response curves [5]: 80-90%
- IC50 ([5]; IC50 MgcRacGAP, dose response 0.1-100 µM, no pre-incubation): 15 ± 5 µM
- Hill slope ([5]; dose response, no pre-incubation): 0.9
- Hill slope, pre-incubation [5, 19]: 0.7
- inhibition of MgcRacGAP-stimulated activity, multiple-turnover assay [6]: did not detect any notable inhibition
- dissociation of Rac1-MgcRacGAP complex [7]: slowed down the dissociation process; also recorded: decreased dissociation rate
- activity towards p50RhoGAP [8, 20]: no detectable activity
- activity towards p50RhoGAP, pre-incubation [8, 19]: no detectable activity
- multinucleated cells versus control [9]: showed more multinucleated cells
- activity towards BCR [10, 20]: no detectable activity
- activity towards BCR, pre-incubation [10, 19]: no detectable activity
- tolerance of high concentration [11]: could tolerate such high concentrations
- effect on cell viability in slow growing cells [12]: negligible effects on cell viability
- time to cell rounding, non-synchronized cells ([13]; after compound addition): approximately 3 h
- time to cell rounding, synchronized cells ([13]; after release from double thymidine block): 8 to 10 h
- concentration at which cell death was observed [13, 18]: 80 µM
- reported bioactivity [14]: marginal activity
- effect on MgcRacGAP GAP activity, single turnover assay [15]: no effect
- IC50 ([16]; Homo sapiens, MDA-MB-231, 48 h, read-out: IC50 cell proliferation): 17 µM
- concentration that caused cell proliferation to cease ([16]; highly proliferative cells): ≥ 20 µM
- cell motility [17]: lost almost all motility
